Experimental data as given in ChEMBL document CHEMBL1649505, “Activity of telavancin against Staphylococcus aureus strains with various vancomycin susceptibilities in an in vitro pharmacokinetic/pharmacodynamic model with simulated endocardial vegetations” (Antimicrob Agents Chemother, 2009).
Converted amounts (≈) assume the structure as drawn. The source made the active and inactive calls. The rule behind the calls is not given here.

Legend:
Staphylococcus aureus [1] = experiment: Antimicrobial activity against glycopeptide-intermediate Staphylococcus aureus NJ992 by broth microdilution method
Staphylococcus aureus [2] = experiment: Antimicrobial activity against heteroresistant glycopeptide-intermediate Staphylococcus aureus 1629 by broth microdilution method; format: functional
How it was run: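 MICs determined by broth microdilution at ~5.5 log10 CFU/ml following CLSI guidelines.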

Staphylococcus aureus [3] = experiment: microbe, parasite or virus in culture; conditions: 1199
Staphylococcus aureus [4] = experiment: microbe, parasite or virus in culture; conditions: 494
[5] = Cmax in in vitro pharmacokinetic/pharmacodynamic model at 300 mg for every 8 hrs
[6] = AUC (0 to 24 hrs) in in vitro pharmacokinetic/pharmacodynamic model at 300 mg for every 8 hrs
[7] = Cmax in in vitro pharmacokinetic/pharmacodynamic model at 5 mg/kg for every 24 hrs; format: ADME, organism-based; set-up: dose 5 mg/kg
How it was run: (§1)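 Drugs given as boluses into the central compartment of a 250-ml glass in vitro PK/PD model over 96 h. Samples taken via the injection port at 1, 4, 8, 24, 32, 48, 72 and 96 h. […] Half-life, peak and AUC derived by the trapezoidal method. Models run in duplicate; mean ± SD.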

[8] = AUC (0 to 24 hrs) in in vitro pharmacokinetic/pharmacodynamic model at 5 mg/kg for every 24 hrs; format: ADME, organism-based; set-up: time < 24 hr, dose 5 mg/kg; how it was run: as §1
[9] = Half life in in vitro pharmacokinetic/pharmacodynamic model at 5 mg/kg for every 24 hrs; format: ADME, organism-based; set-up: dose 5 mg/kg; how it was run: as §1
[10] = Cmax in in vitro pharmacokinetic/pharmacodynamic model at 1 g for every 12 hrs; format: ADME; set-up: dose 1 g; how it was run: as §1
[11] = Half life in in vitro pharmacokinetic/pharmacodynamic model at 1 g for every 12 hrs; format: ADME; how it was run: as §1
[12] = AUC (0 to 24 hrs) in in vitro pharmacokinetic/pharmacodynamic model at 1 g for every 12 hrs; format: ADME; set-up: dose 1 g, time < 24 hr; how it was run: as §1
Staphylococcus aureus [13] = experiment: Antibacterial activity against glycopeptide-intermediate Staphylococcus aureus NJ992 assessed as bacterial load per gram in in vitro pharmacokinetic/pharmacodynamic model at 10 mg/kg administered daily after 96 hrs; format: functional
Staphylococcus aureus [14] = experiment: Antibacterial activity against methicillin-susceptible Staphylococcus aureus 1199 assessed as decrease in bacterial load in in vitro pharmacokinetic/pharmacodynamic model at 1 g for every 12 hrs administered daily after 96 hrs; format: functional, organism-based
How it was run: (§2)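 250-ml in vitro PK/PD model holding simulated endocardial vegetations, inoculum ~9 log10 CFU/g. Regimens simulated over 96 h: telavancin 10 mg/kg daily (peak 87.5 μg/ml, t½ 8 h) or vancomycin 1 g every 12 h (trough 10 μg/ml, t½ 6 h). Two SEVs per model removed at 0–96 h, homogenized, diluted and plated on TSA at 35°C for 18–24 h. Detection limit 2 log10 CFU/g; models in duplicate.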

Staphylococcus aureus [15] = experiment: Antibacterial activity against methicillin-susceptible Staphylococcus aureus 1199 assessed as bacterial load per gram in in vitro pharmacokinetic/pharmacodynamic model at 10 mg/kg administered daily after 96 hrs; format: functional; how it was run: as §2
Staphylococcus aureus [16] = experiment: Antibacterial activity against glycopeptide-intermediate Staphylococcus aureus NJ992 assessed as decrease in bacterial load in in vitro pharmacokinetic/pharmacodynamic model at 10 mg/kg administered daily after 62 hrs; format: functional, organism-based; set-up: dose 10 mg/kg; how it was run: as §2
Staphylococcus aureus [17] = experiment: Antibacterial activity against heteroresistant glycopeptide-intermediate Staphylococcus aureus 1629 assessed as bacterial load per gram in in vitro pharmacokinetic/pharmacodynamic model at 10 mg/kg administered daily after 96 hrs; format: functional; how it was run: as §2
Staphylococcus aureus [18] = experiment: Antibacterial activity against methicillin-resistant Staphylococcus aureus 494 assessed as decrease in bacterial load in in vitro pharmacokinetic/pharmacodynamic model at 1 g for every 12 hrs administered daily after 96 hrs; format: functional, organism-based; how it was run: as §2
Staphylococcus aureus [19] = experiment: Antibacterial activity against glycopeptide-intermediate Staphylococcus aureus NJ992 assessed as decrease in bacterial load in in vitro pharmacokinetic/pharmacodynamic model at 1 g for every 12 hrs administered daily after 96 hrs; format: functional, organism-based; how it was run: as §2
Staphylococcus aureus [20] = experiment: Antibacterial activity against heteroresistant glycopeptide-intermediate Staphylococcus aureus 1629 assessed as decrease in bacterial load in in vitro pharmacokinetic/pharmacodynamic model at 1 g for every 12 hrs administered daily after 96 hrs; format: functional, organism-based; how it was run: as §2
[21] = AUC (0 to 24 hrs) in in vitro pharmacokinetic/pharmacodynamic model at 10 mg/kg for every 12 hrs; format: ADME, organism-based; set-up: time < 24 hr, dose 10 mg/kg; conditions: in the assay text read “every 24 hrs” for “every 12 hrs”
How it was run: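 Central compartment (250 ml glass in vitro PK/PD model holding simulated endocardial vegetations) sampled via injection port at 1, 4, 8, 24, 32, 48, 72 and 96 h. Drug levels measured by agar-well bioassay with Micrococcus luteus ATCC 9341 (zone sizes after 18–24 h at 35°C). Peak, half-life and AUC derived by trapezoidal method. Models run in duplicate; mean ± SD.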

Staphylococcus aureus [22] = experiment: Antibacterial activity against heteroresistant glycopeptide-intermediate Staphylococcus aureus 1629 assessed as decrease in bacterial load in in vitro pharmacokinetic/pharmacodynamic model at 10 mg/kg administered daily after 64 hrs; format: functional, organism-based; set-up: dose 10 mg/kg; how it was run: as §2

CO[C@H]1/C=C/O[C@@]2(C)Oc3c(C)c(O)c4c(O)c(c(/C=N/N5CCN(C)CC5)c(O)c4c3C2=O)NC(=O)/C(C)=C\C=C\[C@H](C)[C@H](O)[C@@H](C)[C@@H](O)[C@@H](C)[C@H](OC(C)=O)[C@@H]1C [RIFAMPIN]
MIC (Staphylococcus aureus [1]): 2050 µg/mL (≈ 2490 µM)
MIC (Staphylococcus aureus [2]): 0.004 µg/mL (≈ 0.00486 µM)
MIC (Staphylococcus aureus [3]): 0.004 µg/mL (≈ 0.00486 µM)
MIC (Staphylococcus aureus [4]): 0.004 µg/mL (≈ 0.00486 µM)
Cmax [5]: 4900 ng/mL
AUC at 24 h [6]: 64.4 µg·h/mL

GENTAMICIN [listing 1 of 2 here]
Cmax [7]: 15800 ng/mL
AUC [8]: 63.1 µg·h/mL
t1/2 [9]: 3.4 h

CN[C@H](CC(C)C)C(=O)N[C@H]1C(=O)N[C@@H](CC(N)=O)C(=O)N[C@H]2C(=O)N[C@H]3C(=O)N[C@H](C(=O)N[C@H](C(=O)O)c4cc(O)cc(O)c4-c4cc3ccc4O)[C@H](O)c3ccc(c(Cl)c3)Oc3cc2cc(c3O[C@@H]2O[C@H](CO)[C@@H](O)[C@H](O)[C@H]2O[C@H]2C[C@](C)(N)[C@H](O)[C@H](C)O2)Oc2ccc(cc2Cl)[C@H]1O [VANCOMYCIN]
MIC (Staphylococcus aureus [1]): 8 µg/mL (≈ 5.52 µM)
Cmax [10]: 37000 ng/mL
half-life [11]: 6.2 h
AUC at 24 h [12]: 391 µg·h/mL

GENTAMICIN [listing 2 of 2 here]
MIC (Staphylococcus aureus [2]): 0.25 µg/mL

CCCCCCCCCCNCCN[C@@]1(C)C[C@H](O[C@H]2[C@H](Oc3c4cc5cc3Oc3ccc(cc3Cl)[C@@H](O)[C@@H](NC(=O)[C@@H](CC(C)C)NC)C(=O)N[C@@H](CC(N)=O)C(=O)N[C@H]5C(=O)N[C@H]3C(=O)N[C@H](C(=O)N[C@H](C(=O)O)c5cc(O)c(CNCP(=O)(O)O)c(O)c5-c5cc3ccc5O)[C@H](O)c3ccc(c(Cl)c3)O4)O[C@H](CO)[C@@H](O)[C@@H]2O)O[C@@H](C)[C@H]1O [TELAVANCIN]
CFU/g (Staphylococcus aureus [13]): 4.1 log10 CFU/g
Activity (Staphylococcus aureus [14]): inactive
CFU/g (Staphylococcus aureus [15]): 2.8
Activity (Staphylococcus aureus [16]): Active
CFU/g (Staphylococcus aureus [17]): 4.2 log10 CFU/g
MIC (Staphylococcus aureus [1]): 0.5 µg/mL (≈ 0.285 µM)
MIC (Staphylococcus aureus [2]): 0.125 µg/mL (≈ 0.0712 µM)
MIC (Staphylococcus aureus [3]): 0.25 µg/mL (≈ 0.142 µM)
Activity (Staphylococcus aureus [18]): inactive
MIC (Staphylococcus aureus [4]): 0.125 µg/mL (≈ 0.0712 µM)
Activity (Staphylococcus aureus [19]): inactive
Activity (Staphylococcus aureus [20]): inactive
AUC at 24 h [21]: 969 µg·h/mL
Activity (Staphylococcus aureus [22]): Active
